TRPC6 inhibitor – mouse TRPC6 channel inhibitors, primary screen, cell-based, HEK293, membrane potential dye. actives 1.1% (n = 310,000). ACh-evoked depolarization; hits give low values. B-score at 10 µM. Short transient receptor potential channel 6 (Mus musculus), Q61143. AID 2553, 2010;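 active means B-score under library mean minus 3 SD, initial fluorescence not abnormally high, positive integrated signal ratio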;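 further: B-score derived from integrated fluorescence ratio over the kinetic read; more negative B-score means stronger inhibition of depolarization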
TRPC4 PAM – positive allosteric modulators of TRPC4, primary screen, cell-based, mouse TRPC4beta, HEK293 mu-opioid, Fluo-4 calcium; DAMGO EC20, Fluo-4 Ca2+ flux; hits give high values; AID 2227, 2009; actives 0.42% (n = 310,000); B-score at 10 µM;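 active means B-score of calcium response area above 5 SD of library B-scores, with initial fluorescence ratio within 5 SD of library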;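 further: B-score of integrated fluorescence ratio over time as area under calcium response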
Platelet DG rel – inhibitors of platelet dense granule secretion, primary screen, cell-based, MLPCN, human platelets. human platelet-rich plasma, SFLLRN dense granule ATP release, luminescence. inhibition, %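 (compounds screened at 7.5 µM in platelet-rich plasma)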. actives 0.22% (n = 300,000). AID 1663, 2009;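 active means mean replicate score, as percent of positive control, at or above 50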
TRPC4 inh – inhibitors of mouse TRPC4 channel, primary screen, Fluo4 calcium, HEK293 TRPC4beta/mu-opioid cells | AID 2247, 2010 | Short transient receptor potential channel 4 (Mus musculus), Q9QUQ5 | B-score at 10 µM | DAMGO-evoked Fluo4 calcium flux; hits give low values | actives 0.39% (n = 300,000);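 active means B-score over 3 SD under the library average, no early fluorescence shift, positive overall ratio signal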
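Signal: kinetic Fluo4 fluorescence imaging of calcium influx. Material: stable TRPC4beta/mu-opioid receptor HEK293 cells. Probe or stimulus: DAMGO in two steps, submaximal then maximal.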
TRPC4 agonist – activators of mouse TRPC4 channel, primary screen, Fluo4 calcium, HEK293 TRPC4beta/mu-opioid cells | Short transient receptor potential channel 4 (Mus musculus), Q9QUQ5 | Fluo4 calcium fluorescence; hits give high values | B-score at 10 µM | actives 0.49% (n = 310,000) | AID 2237, 2010;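 active means B-score above 5 SD of library B-scores, and initial fluorescence ratio not above library mean plus 5 SD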;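 further: positive B-score marks a calcium rise read as TRPC4 activation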
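Test system: HEK293 cells stably co-expressing mouse TRPC4beta and mu-opioid receptor | Schedule: Fluo4 dye loading 45 min at room temperature, 110 s recording | Measured by: Kinetic Fluo4 calcium fluorescence, 5 s baseline at 1 Hz | Evaluation: B score of integrated ratio | Controls: Buffer (low) and maximal DAMGO (high)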
TRPC6 act – mouse TRPC6 channel activators, primary screen, cell-based, HEK293, membrane potential dye. HEK293-TRPC6 membrane potential dye fluorescence; hits give high values. Short transient receptor potential channel 6 (Mus musculus), Q61143. B-score at 10 µM. actives 0.13% (n = 310,000). AID 2550, 2010;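 active means B-score of the integrated fluorescence ratio above library mean plus 3 SD, and starting fluorescence ratio within library mean plus 5 SD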;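 further: higher score means more depolarization so channel activation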
An asterisk follows results filed as active; i = inactive; / = not tested or not shown. This is a sample that favours compounds with a hit; in the whole collection about 2.5% have one here.

SMILES	TRPC6 inhibitor	TRPC4 PAM	Platelet DG rel	TRPC4 inh	TRPC4 agonist	TRPC6 act
N#C/C(=C\c1c(N2CCN(c3ccccc3)CC2)nc2ccccn2c1=O)S(=O)(=O)c1ccccc1	i	i	4	i	i	i
NS(=O)(=O)c1ccc(CCNCc2ccccc2OCc2ccc(F)cc2)cc1	i	i	-2	-6*	i	i
COc1c2ccoc2nc2c(OC)c(O)ccc12	i	i	0	i	i	i
CCN1CCN(c2ccc(S(=O)(=O)N3CCCCC3)cc2NC(=O)C(C)Oc2ccc(F)cc2)CC1 (configuration not stated)	i	i	-11	i	96*	i
COc1ccccc1C(CNC(=O)CSc1ccc2ccccc2c1)N(C)C (configuration not stated)	i	i	-7	i	i	i
O=C(CCc1ccccc1)NCC1(c2ccccc2)CCCC1	i	i	-9	i	i	i
O=C(NNC1=Nc2cc([N+](=O)[O-])ccc2OC1)c1ccccc1Cl	i	i	1	i	i	i
NC[C@@H]1O[C@H](O[C@H]2[C@@H](O)[C@H](O[C@@H]3[C@@H](O)[C@H](N)C[C@H](N)[C@H]3O[C@H]3O[C@H](CO)[C@@H](O)[C@H](O)[C@H]3N)O[C@@H]2CO)[C@H](N)[C@@H](O)[C@@H]1O	i	i	1	i	i	i
CNc1nc(Cl)c(SC)c(NCc2ccc(F)cc2)n1	i	i	5	i	i	i
c1ccc(COc2cccc(CNCc3cccnc3)c2)cc1	i	i	1	-6*	i	i
OC(CNCCc1ccc(C(F)(F)F)cc1)COc1cccc2ccccc12 (configuration not stated)	i	i	6	i	60*	i
CCN1CCN(c2nc(N)c([N+](=O)[O-])c(Nc3ccc(C)cc3)n2)CC1	i	17*	-5	i	i	i
Cc1ccc(-n2cnn(-c3ccc([N+](=O)[O-])cc3[N+](=O)[O-])c2=O)cc1	i	i	-8	-6*	i	i
CC(=O)C12CCCCC1CC1[C@@H]3CC(C)C4=CC(=O)CC[C@]4(C)C3CC[C@@]12C (some centres not stated)	i	12*	2	i	i	i
Cc1nc2ccccc2c2oc(C(=O)NCCCN3CC(C)CC(C)C3)cc12 (configuration not stated)	i	i	0	i	83*	i
CC#CC[N+](C)(C)CCCCCCCCCCCC	i	i	-10	-8*	i	i
CC1CC(C)CN(CCCNC(=O)C2CCN(S(=O)(=O)N3CCCCC3)CC2)C1 (configuration not stated)	i	i	11	i	59*	i
COc1ccc(OC)c(/C=N/Nc2nncn2/N=C/c2cc(OC)ccc2OC)c1	i	i	19	i	i	i
CCCn1c(=N)c(C(=O)NCc2ccc3c(c2)OCO3)cc2c(=O)n3cccc(C)c3nc21	i	i	2	i	i	i
O=C(c1ccco1)N1CCN(C/C=C/c2ccccc2)CC1	i	i	-1	-5*	i	i
COc1ccc(C(CNC(=O)C(CCSC)NC(=O)c2ccccc2OC)N2CCCCC2)cc1 (configuration not stated)	i	i	-9	i	i	i
CCC1CCc2c(sc(NC(=O)c3cnccn3)c2C(N)=O)C1 (configuration not stated)	i	i	-3	i	i	i
COc1ccc(C(=O)NNC(=S)NC(=O)c2ccc(F)cc2)cc1Br	i	i	8	i	49*	i
COc1cccc(OCCNC(=O)c2cccc(OC)c2)c1	i	i	53*	i	i	i
CC(=O)Nc1ccc(CC(=O)NCCC(c2ccccc2)c2ccccc2)cc1	i	i	4	i	i	i
SMILES	TRPC6 inhibitor	TRPC4 PAM	Platelet DG rel	TRPC4 inh	TRPC4 agonist	TRPC6 act
O=C(N/N=C/c1cc2c(cc1Br)OCO2)c1cc2ccccc2o1	i	i	-3	-7*	i	i
CN(C)C(=O)CCC(=O)N1CCCC(C(=O)c2ccc3c4c(cccc24)CC3)C1 (configuration not stated)	i	i	-7	i	i	i
N#CCCCn1c(-c2ccccc2)noc1=O	i	i	-2	i	i	i
COc1ccc(/C=C2\SC(=O)N(CC(=O)Nc3ccc(F)cc3)C2=O)cc1O	i	11*	-2	i	i	i
CCOC(=O)c1c(N2CCCCC2)c2ccccc2[nH]c1=O	i	i	70*	i	i	i
CCOC(=O)N1C2=NC(C(=O)OC)=C(C(=O)OC)[C@@H]3N(C)c4ccccc4[C@]23C[C@H]1C(=O)OC	i	i	3	i	i	i
Cn1cnc2cc(NCc3ccc(Cl)cc3)ccc21	i	i	12	i	i	i
O=C(Cn1c(=O)n(-c2ccc(F)cc2)c(=O)c2sccc21)c1ccccc1	i	i	-2	i	i	i
O=C(Nc1ccc2c(c1)OCO2)c1cnn2cccnc12	i	50*	16	i	i	i
Cc1cc(OCCNCCO)cc(C)c1Cl	i	26*	31	i	94*	i
Cc1ccc(S(=O)(=O)Nc2cccc(C(=O)NCC(c3ccco3)N3CCCC3)c2)cc1F (configuration not stated)	i	i	6	-6*	53*	i
CCc1ccccc1N/C(=N\S(=O)(=O)c1ccccc1)C(F)(F)F	i	i	2	i	i	i
CCn1nc(NS(=O)(=O)c2ccccc2[N+](=O)[O-])c2cc3ccc(C)cc3nc21	i	i	0	i	i	i
CC1(c2ccccc2)NC(=O)N(CC(=O)N2CCN(S(=O)(=O)c3ccccc3[N+](=O)[O-])CC2)C1=O (configuration not stated)	i	i	57*	i	i	i
